Published values of several laboratories.
Protocols differ between the studies behind these lines. Converted amounts (≈) assume the structure as drawn.

N#C[C@]1(CO)O[C@@H](n2cc(F)c3c(N)ncnc32)C[C@@H]1O — IC50 (Hepatitis B virus; viral replication, qPCR; HepG2.2.15; 14 days): 26 nM
CC(C)=CCc1c(O)ccc(C(=O)/C=C/c2ccc(O)cc2)c1O — inhibition (Severe acute respiratory syndrome coronavirus 2; cytopathic effect, inhibitor; Vero C1008; 12.5 µM): 0%
CCN(CCO)CCCC(C)Nc1ccnc2cc(Cl)ccc12 (stereo not shown) — IC50 (Severe acute respiratory syndrome coronavirus 2; viral replication, inhibitor; A549-ACE2): 871 nM
COc1c2c(cc3c1OCO3)[C@]13C=C[C@H](OC)C[C@@H]1[N@](C2)C[C@H]3OC(=O)c1ccc2ccccc2c1 — IC50 (PANC-1; cell growth or viability, WST-1): > 10000 nM
COc1cc2c(cc1OC)CN(CCc1ccc(NC(=O)c3cc(OC)c(OC)cc3NC(=O)c3cnc4ccccc4c3)cc1)CC2 — IC50 (Severe acute respiratory syndrome coronavirus 2; viral replication, inhibitor; A549-ACE2): 1480 nM
C=C[C@@](C)(/C=C/c1ccc(O)cc1)CCC=C(C)C — inhibition (Severe acute respiratory syndrome coronavirus 2; cytopathic effect, inhibitor; Vero C1008; 12.5 µM): 0%
O=[N+]([O-])c1ccc(C2=[N+]([O-])c3ccccc3N3CCN=C23)cc1 — MIC50 (Fusobacterium nucleatum; microbial growth): ≤ 0.06 µg/mL
C=CCNC1=C2C[C@@H](C)C[C@H](OC)[C@H](O)[C@@H](C)/C=C(\C)[C@H](OC(N)=O)[C@@H](OC)/C=C\C=C(/C)C(=O)NC(=C(c3ccccc3)C1=O)C2=O — IC50 (ARPE-19; cell growth or viability, MTT): > 20000 nM
CCc1ccc(NC(=O)c2cc3c(=O)n4ccccc4nc3n2C)cc1 — inhibition (Severe acute respiratory syndrome coronavirus 2; viral replication; Vero; 10 nM): 6.1%
[O-][N+]1=C(c2ccc(Cl)cc2)C2=NCCN2c2ccccc21 — MIC90 (Clostridioides difficile; microbial growth): 0.25 µg/mL (≈ 0.84 µM)
CC(=O)c1cccc(NC(=O)c2cc3c(=O)n4ccccc4nc3n2C)c1 — inhibition (Severe acute respiratory syndrome coronavirus 2; viral replication; Vero; 1 µM): 93.7%
CC(C)OC(=O)[C@H](C)N[P@](=O)(CO[C@H](C)Cn1cnc2c(N)ncnc21)Oc1ccccc1 — IC50 (Hepatitis B virus; viral replication; HepG2.2.15; 14 days): 50 nM
CCN(CC)CCCC(C)Nc1ccnc2cc(Cl)ccc12 (stereo not shown) — IC50 (Severe acute respiratory syndrome coronavirus 2; viral replication, inhibitor; Vero C1008): 1580 nM
COc1ccc(C[C@@H]2c3cc(Oc4cc(C[C@@H]5c6cc(O)c(OC)cc6CCN5C)ccc4O)c(OC)cc3CCN2C)cc1 — inhibition (Severe acute respiratory syndrome coronavirus 2; cytopathic effect; Vero C1008; 0.7812 µM): 0%
CN(Cc1cc(Br)cc(Br)c1N)C1CCCCC1 — IC50 (Severe acute respiratory syndrome coronavirus 2; viral replication, inhibitor; A549-ACE2): 1320 nM
Cc1cccn2c(=O)c3cc(C(=O)Nc4ccc(N(C)C)cc4)n(C)c3nc12 — inhibition (Severe acute respiratory syndrome coronavirus 2; viral replication; Vero; 1 µM): 80%
CC(C)(C)[C@]1(O)CCN2C[C@@H]3c4ccccc4CCc4cccc(c43)[C@H]2C1 — IC50 (Severe acute respiratory syndrome coronavirus 2; viral replication; Vero C1008): 6610 nM
O=C(/C=C/c1ccc(O)c(O)c1/C=C/c1ccc(O)c(O)c1)O[C@H](Cc1ccc(O)c(O)c1)C(=O)O — inhibition (Severe acute respiratory syndrome coronavirus 2; cytopathic effect, inhibitor; Vero C1008; 25 µM): 0%
CCN(CC)CCO[C@H]1CC[C@@]2(C)C(=CC[C@@H]3[C@@H]2CC[C@]2(C)C(=O)CC[C@@H]32)C1 — IC50 (Severe acute respiratory syndrome coronavirus 2; viral replication, inhibitor; A549-ACE2): 132 nM
Cc1ncc([N+](=O)[O-])n1CCO — MIC50 (Fusobacterium nucleatum; microbial growth): ≤ 0.06 µg/mL
CN(CCc1ccc(Cl)c(Cl)c1)CCN1CCCC1 — IC50 (Severe acute respiratory syndrome coronavirus 2; viral replication; Vero C1008): 5250 nM
O=C(O[C@@H]1Cc2c(O)cc(O)cc2O[C@@H]1c1cc(O)c(O)c(O)c1)c1cc(O)c(O)c(O)c1 — inhibition (Severe acute respiratory syndrome coronavirus 2; cytopathic effect; Vero C1008; 3.125 µM): 0%
